# Activity calls are given as the source filed them. No cut-off for these calls is given here.
# Experiments:
# [1] = Antiarrhythmic activity in hiPSC-CMs assessed as prolongation of action potential; design: species or system Homo sapiens, iPSC-CM
# [2] = Inhibition of sodium channel (unknown origin) expressed in HEK cells assessed as reduction in peak sodium current by automated patch clamp method; assay type: cell-based; settings: Homo sapiens, HEK293
# [3] = species: Homo sapiens; test: Selectivity index, ratio of IC50 for potassium channel (unknown origin) expressed in CHO cells assessed as reduction in potassium current to IC50 for sodium channel (unknown origin) expressed in HEK cells assessed as reduction in late inward sodium current
# [4] = target: Cytochrome P450 2D6 (Homo sapiens, UniProt P10635); test: Drug metabolism assessed as human CYP2D6-mediated metabolism per ug protein; assay type: ADME; settings: recombinant enzyme
# [5] = Chemical stability in pH 7.4 phosphate buffer assessed as half life at 100 uM by RP-HPLC analysis; assay type: physicochemical
# [6] = target: Cytochrome P450 3A5 (Homo sapiens, UniProt P20815); test: Drug metabolism assessed as human CYP3A5-mediated metabolism per ug protein; assay type: ADME; settings: recombinant enzyme
# [7] = Antiarrhythmic activity in patient-derived hiPSC-CMs carrying LQT3 mutation assessed as shortening dose of action potential; assay type: functional, Homo sapiens, iPSC-CM
# [8] = Antiarrhythmic activity in patient-derived hiPSC-CMs carrying LQT3 mutation assessed as fold shortening of action potential duration relative to control; assay type: functional, Homo sapiens, iPSC-CM
# [9] = Antiarrhythmic activity in hiPSC-CMs assessed as cessation dose of cell beating; settings: human, ipsc-cm
# [10] = Inhibition of sodium channel (unknown origin) expressed in HEK cells assessed as reduction in late inward sodium current by automated patch clamp method; assay type: cell-based; settings: Homo sapiens, HEK293
# [11] = Inhibition of potassium channel (unknown origin) expressed in CHO cells assessed as reduction in potassium current by automated patch clamp method; assay type: cell-based
# [12] = target: Cytochrome P450 3A4 (Homo sapiens, UniProt P08684); test: Drug metabolism assessed as human CYP3A4-mediated metabolism per ug protein; assay type: ADME; settings: recombinant enzyme
# [13] = Antiarrhythmic activity in patient-derived hiPSC-CMs carrying LQT3 mutation assessed as shortening of action potential duration; assay type: functional, Homo sapiens; settings: ipsc-cm
# [14] = Antiarrhythmic activity in hiPSC-CMs assessed as dose for induction of early after depolarizations; settings: human, ipsc-cm
# [15] = (§1) Antiarrhythmic activity in patient-derived hiPSC-CMs carrying LQT3 mutation assessed as cessation dose for cell beating; assay type: functional, Homo sapiens, iPSC-CM
# [16] = Metabolic stability in human liver S9 fraction assessed as compound remaining at 50 uM after 1 hr by HPLC method; assay type: ADME, subcellular; settings: read-out: Stabilty
# Summary of the method: (§2)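 Human liver microsomes (0.4–0.5 mg protein) or S-9 (1 mg) with 50 μM compound in 50 mM potassium phosphate pH 7.4 plus NADPH-generating system, 37 °C shaking for 0, 7, 15, 30, 60 min; stopped with cold acetonitrile; HPLC C18, isocratic water/acetonitrile with 0.05% TFA, UV 275.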
# [17] = Metabolic stability in human liver microsomes assessed as compound remaining at 50 uM after 1 hr by HPLC method; assay type: ADME, Microsome; settings: read-out: Stabilty; summary of the method: as §2
# [18] = Toxicity in BALB/c mouse assessed as central nervous system effects at 100 mg/kg, ip; assay type: organism-based; settings: in vivo
# [19] = Toxicity in ip dosed BALB/c mouse assessed as lethal dose; assay type: organism-based; settings: in vivo
# [20] = Toxicity in BALB/c mouse assessed as lethargy at 100 mg/kg, ip monitored for 30 mins; assay type: organism-based; settings: in vivo, 0.5 h
# [21] = Metabolic stability in human liver microsomes assessed as half life at 50 uM measured upto 60 mins by HPLC method; assay type: ADME, Microsome; summary of the method: as §2
# [22] = Metabolic stability in human liver S9 fraction assessed as half life at 50 uM measured upto 60 mins by HPLC method; assay type: ADME, subcellular; summary of the method: as §2
# [23] = species: Homo sapiens; test: Selectivity index, ratio of IC50 for sodium channel (unknown origin) expressed in HEK cells assessed as reduction in peak sodium current to IC50 for sodium channel (unknown origin) expressed in HEK cells assessed as reduction in late inward sodium current; assay type: cell-based
# [24] = Antiarrhythmic activity in hiPSC-CMs assessed as fold prolongation of action potential relative to control; settings: human, ipsc-cm
# [25] = Chemical stability in pH 3 phosphate buffer assessed as half life at 100 uM by RP-HPLC analysis; assay type: physicochemical
# [26] = Tmax in Sprague-Dawley rat at 5 mg/kg, iv measured upto 25 hrs by LCMS analysis; assay type: ADME, organism-based; settings: in vivo
# [27] = Cmax in Sprague-Dawley rat at 25 mg/kg, po measured upto 25 hrs by LCMS analysis; assay type: ADME, organism-based; design: route oral, dose 25 mg/kg, time <=25; settings: in vivo
# [28] = Tmax in Sprague-Dawley rat at 25 mg/kg, po measured upto 25 hrs by LCMS analysis; assay type: ADME, organism-based; settings: in vivo
# [29] = AUC in Sprague-Dawley rat at 25 mg/kg, po measured upto 25 hrs by LCMS analysis; assay type: ADME, organism-based; design: route oral, dose 25 mg/kg, time <=25; settings: in vivo
# [30] = Oral bioavailability in Sprague-Dawley rat at 25 mg/kg measured upto 25 hrs by LCMS analysis; assay type: ADME, organism-based; settings: in vivo
# [31] = Half life in Sprague-Dawley rat at 5 mg/kg, iv measured upto 25 hrs by LCMS analysis; assay type: ADME, organism-based; settings: in vivo
# [32] = Cmax in Sprague-Dawley rat at 5 mg/kg, iv measured upto 25 hrs by LCMS analysis; assay type: ADME, organism-based; design: route intravenous, dose 5 mg/kg, time <=25; settings: in vivo
# [33] = AUC in Sprague-Dawley rat at 5 mg/kg, iv measured upto 25 hrs by LCMS analysis; assay type: ADME, organism-based; design: route intravenous, dose 5 mg/kg, time <=25; settings: in vivo
# [34] = Half life in Sprague-Dawley rat at 25 mg/kg, po measured upto 25 hrs by LCMS analysis; assay type: ADME, organism-based; settings: in vivo
# [35] = Potency index, ratio of mexiletine EC50 to test compound EC50 for antiarrhythmic activity in hiPSC-CMs expressing LQT3 mutation assessed as shortening of action potential duration; assay type: functional, Homo sapiens, iPSC-CM
# [36] = system: iPSC-CM; test: as §1; assay type: functional; settings: Homo sapiens
# [37] = Toxicity in BALB/c mouse assessed as behavioral effects at 100 mg/kg, ip monitored for 30 mins; assay type: organism-based; settings: in vivo, 0.5 h
# Summary of the method: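 Adult male BALB/c mice, four per compound, 100 mg/kg i.p.; behaviour (lethargy, immobilization, seizures, shaking) observed for 30 min; lethality recorded at 24 h.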
# [38] = Homo sapiens, iPSC-CM, read-out: EC50
# Sequence of Cytochrome P450 3A5 (P20815 whole entry): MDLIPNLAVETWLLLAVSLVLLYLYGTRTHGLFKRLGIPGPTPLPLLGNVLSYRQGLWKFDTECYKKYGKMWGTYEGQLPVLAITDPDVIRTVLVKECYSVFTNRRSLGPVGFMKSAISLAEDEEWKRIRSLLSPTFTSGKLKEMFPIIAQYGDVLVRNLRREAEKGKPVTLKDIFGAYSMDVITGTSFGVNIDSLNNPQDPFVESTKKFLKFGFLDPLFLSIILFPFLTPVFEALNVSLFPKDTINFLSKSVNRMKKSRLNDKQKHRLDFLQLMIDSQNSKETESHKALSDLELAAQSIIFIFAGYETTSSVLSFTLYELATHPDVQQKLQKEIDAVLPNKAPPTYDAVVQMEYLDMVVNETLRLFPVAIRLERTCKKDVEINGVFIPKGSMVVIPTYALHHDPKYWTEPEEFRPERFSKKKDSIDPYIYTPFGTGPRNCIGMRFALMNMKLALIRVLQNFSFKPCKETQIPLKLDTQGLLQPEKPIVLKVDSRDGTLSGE
# Sequence of Cytochrome P450 3A4 (P08684 whole entry): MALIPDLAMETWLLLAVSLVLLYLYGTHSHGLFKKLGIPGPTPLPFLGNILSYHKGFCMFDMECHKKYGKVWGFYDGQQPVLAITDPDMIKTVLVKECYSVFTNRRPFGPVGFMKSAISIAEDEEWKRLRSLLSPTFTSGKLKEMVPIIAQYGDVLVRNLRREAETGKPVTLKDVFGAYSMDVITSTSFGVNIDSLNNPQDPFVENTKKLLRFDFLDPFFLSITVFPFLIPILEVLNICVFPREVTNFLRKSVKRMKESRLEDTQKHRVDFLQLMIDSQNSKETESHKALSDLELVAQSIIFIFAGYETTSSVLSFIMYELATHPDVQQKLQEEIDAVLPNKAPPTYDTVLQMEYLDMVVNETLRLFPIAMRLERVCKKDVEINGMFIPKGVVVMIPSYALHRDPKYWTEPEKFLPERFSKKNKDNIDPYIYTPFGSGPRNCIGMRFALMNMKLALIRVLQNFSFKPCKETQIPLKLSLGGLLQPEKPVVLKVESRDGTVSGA
# Sequence of Cytochrome P450 2D6 (P10635 whole entry): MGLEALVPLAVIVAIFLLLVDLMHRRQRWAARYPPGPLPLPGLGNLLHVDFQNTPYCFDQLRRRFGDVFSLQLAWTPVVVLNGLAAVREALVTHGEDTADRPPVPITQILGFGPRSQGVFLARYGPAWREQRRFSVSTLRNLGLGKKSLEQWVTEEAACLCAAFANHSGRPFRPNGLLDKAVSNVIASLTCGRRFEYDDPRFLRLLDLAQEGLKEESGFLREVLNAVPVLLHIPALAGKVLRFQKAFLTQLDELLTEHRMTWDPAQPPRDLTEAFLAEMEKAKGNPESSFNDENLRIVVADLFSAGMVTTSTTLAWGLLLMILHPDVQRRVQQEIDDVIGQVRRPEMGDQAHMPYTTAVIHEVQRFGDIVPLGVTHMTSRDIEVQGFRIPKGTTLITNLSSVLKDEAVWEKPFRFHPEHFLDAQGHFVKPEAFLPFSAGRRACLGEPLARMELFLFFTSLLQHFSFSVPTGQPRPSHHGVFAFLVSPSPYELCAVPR
structure (smiles),measurement,setting,value
Cc1cc(C)cc(OCC(N)c2ccccc2)c1.Cl (racemic),EC50,[1]; ipsc-cm,Not Active
same,IC50,[2],20.1 µM
same,Ratio IC50,[3],31
same,Drug metabolism,[4],6.9 pmol/min
same,half-life at 100 µM,[5],> 720 h
same,Drug metabolism,[6],Metabolite_Notdetected
same,Activity,[7],7.4 µM
same,fold change (FC),[8],1.279
same,Activity,[9],66 µM
same,IC50,[10],0.2 µM
same,IC50,[11],6.2 µM
same,Drug metabolism,[12],Metabolite_Notdetected
same,EC50,[13]; read-out: EC50,< 0.8 µM
same,Activity,[14],Not Active
same,Activity,[15],66 µM
Cc1cc(C)cc(OC[C@@H](N)c2ccccc2)c1.Cl,"remaining at 1 h, 50 µM",[16],> 95%
same,"remaining at 1 h, 50 µM",[17],> 95%
same,Activity,[18],Toxic
same,LD50,[19],> 200 mg/kg
same,Activity,[20],Toxic
Cc1ccccc1OC[C@H](N)c1ccccc1.Cl,half-life at 50 µM,[21],6.08 h
same,half-life at 50 µM,[22],6.8 h
COCCNC(COc1cccc(C)c1C)c1ccccc1.Cl (racemic),IC50,[2],25.8 µM
same,Ratio IC50,[23],34.5
same,half-life at 100 µM,[5],> 720 h
same,Activity,[24],Not Active
same,Activity,[7],133 µM
same,fold change (FC),[8],1.508
same,Activity,[9],Not Active
same,IC50,[10],0.747 µM
same,IC50,[11],27.6 µM
same,EC50,[13]; read-out: EC50,5.73 µM
same,half-life at 100 µM,[25],> 720 h
same,Activity,[14],Not Active
same,Activity,[15],200 µM
Cc1ccccc1OC[C@@H](N)c1ccccc1.Cl,"remaining at 1 h, 50 µM",[16],> 95%
same,half-life at 50 µM,[21],2.27 h
Cl.NC(COc1cc(C(F)(F)F)cc(C(F)(F)F)c1)c1ccccc1 (configuration not stated),EC50,[1]; ipsc-cm,Not Active
same,IC50,[2],20 µM
same,Ratio IC50,[23],19.4
same,Activity,[7],22 µM
same,fold change (FC),[8],1.208
same,Activity,[9],133 µM
same,IC50,[10],1.03 µM
same,IC50,[11],7.16 µM
same,EC50,[13]; read-out: EC50,23.1 µM
same,Activity,[14],Not Active
same,Activity,[15],66 µM
Cc1ccccc1OCC(N)c1ccccc1.Cl (racemic),half-life at 100 µM,[5],> 720 h
same,half-life at 100 µM,[25],> 360 h
Cl.NC(COc1ccccc1C(F)(F)F)c1ccccc1 (racemic),EC50,[1]; ipsc-cm,Not Active
same,IC50,[2],41.1 µM
same,Tmax,[26],0.17 h
same,Cmax,[27],226 ng/mL
same,Ratio IC50,[3],36.1
same,Drug metabolism,[4],43.6 pmol/min
same,half-life at 100 µM,[5],> 720 h
same,Drug metabolism,[6],42.6 pmol/min
same,Activity,[7],22 µM
same,Tmax,[28],1.5 h
same,fold change (FC),[8],1.783
same,AUC,[29],1008 ng·h/mL
same,Activity,[9],66 µM
same,IC50,[10],1.04 µM
same,bioavailability,[30],38%
same,IC50,[11],37.5 µM
same,Drug metabolism,[12],15.4 pmol/min
same,t1/2,[31],3.2 h
same,Cmax,[32],250 ng/mL
same,EC50,[13]; read-out: EC50,< 0.8 µM
same,half-life at 100 µM,[25],> 360 h
same,AUC,[33],544 ng·h/mL
same,Activity,[14],Not Active
same,t1/2,[34],6.5 h
same,Activity,[15],66 µM
Cc1ccc(C(N)COc2c(C)cccc2C)cc1.Cl (configuration not stated),EC50,[1]; ipsc-cm,Not Active
same,Ratio EC50,[35],7
same,Activity,[7],22 µM
same,fold change (FC),[8],1.588
same,Activity,[9],66 µM
same,EC50,[13],Not Active
same,Activity,[14],Not Active
same,Activity,[15],66 µM
Cc1cccc(C)c1OC[C@@H](C)N [(R)-MEXILETINE],"remaining at 1 h, 50 µM",[16],> 95%
same,"remaining at 1 h, 50 µM",[17],> 95%
same,IC50,[2],129 µM
same,Activity,[7],7.4 µM
same,Activity,[9],Not Active
same,IC50,[11],84 µM
same,EC50,[13]; read-out: EC50,0.96 µM
same,Activity,[14],200 µM
same,Activity,[36],inactive
Cc1cccc(C)c1OC[C@H](C)N [(S)-MEXILETINE],"remaining at 1 h, 50 µM",[16],> 95%
same,"remaining at 1 h, 50 µM",[17],> 95%
same,IC50,[2],128 µM
same,Activity,[7],22 µM
same,Activity,[9],Not Active
same,IC50,[11],54.3 µM
same,EC50,[13]; read-out: EC50,0.8 µM
same,Activity,[14],200 µM
same,Activity,[36],inactive
Cc1cccc(C)c1OCC(C)N (configuration not stated) [MEXILETINE],EC50,[1]; [38],20.4 µM
same,Tmax,[26],0.17 h
same,Cmax,[27],167 ng/mL
same,Drug metabolism,[4],6 pmol/min
same,Drug metabolism,[6],48.8 pmol/min
same,Activity,[7],22 µM
same,Tmax,[28],1 h
same,AUC,[29],839 ng·h/mL
same,Activity,[9],Not Active
same,bioavailability,[30],37%
same,IC50,[11],53.7 µM
same,Drug metabolism,[12],46.2 pmol/min
same,t1/2,[31],10.6 h
same,Cmax,[32],289 ng/mL
same,EC50,[13]; read-out: EC50,1.8 µM
same,AUC,[33],447 ng·h/mL
same,Activity,[14],200 µM
same,t1/2,[34],11 h
same,Activity,[36],inactive
Cc1cc(C)cc(OC[C@H](N)c2ccccc2)c1.Cl,half-life at 50 µM,[21],6.77 h
same,LD50,[19],> 200 mg/kg
same,Activity,[37],Non-Toxic
same,half-life at 50 µM,[22],16.9 h
Cc1cccc(C)c1OCC(C)NCCc1ccccc1.Cl (configuration not stated),EC50,[1]; [38],2.5 µM
same,Ratio EC50,[35],28
same,Activity,[7],2.5 µM
same,fold change (FC),[8],1.706
same,Activity,[9],133 µM
same,EC50,[13],Not Active
same,Activity,[14],22 µM
same,Activity,[15],7.4 µM
